Activity calls are given as the source filed them. No cut-off for these calls is given here.
How the values were obtained:
[1] = target: 5'-AMP-activated protein kinase catalytic subunit alpha-2 (Homo sapiens) (UniProt P54646); assay: Inhibition of full length recombinant human AMPK alpha2 at 1 uM using AMARAASAAALARRR as substrate measured after 40 mins in presence of [gamma33P]ATP by scintillation counting method relative to control
A549 [2] = assay: Induction of apoptosis in human A549 cells assessed as necrotic cells at 1 uM after 48 hrs by AnnexinV-FITC/PI staining-based flow cytometric analysis (reference value: 0.664%); assay type: functional
[3] = target: Serine/threonine-protein kinase 25 (Homo sapiens) (UniProt O00506); assay: Inhibition of human STK25 (1 to 308 residues) at 1 uM using RLGRDKYKTLRQIRQ as substrate measured after 40 mins in presence of [gamma33P]ATP by scintillation counting method relative to control
Serine/threonine-protein kinase 25 (Homo sapiens), sequence (O00506 whole entry, looked up, the tested form may be a part): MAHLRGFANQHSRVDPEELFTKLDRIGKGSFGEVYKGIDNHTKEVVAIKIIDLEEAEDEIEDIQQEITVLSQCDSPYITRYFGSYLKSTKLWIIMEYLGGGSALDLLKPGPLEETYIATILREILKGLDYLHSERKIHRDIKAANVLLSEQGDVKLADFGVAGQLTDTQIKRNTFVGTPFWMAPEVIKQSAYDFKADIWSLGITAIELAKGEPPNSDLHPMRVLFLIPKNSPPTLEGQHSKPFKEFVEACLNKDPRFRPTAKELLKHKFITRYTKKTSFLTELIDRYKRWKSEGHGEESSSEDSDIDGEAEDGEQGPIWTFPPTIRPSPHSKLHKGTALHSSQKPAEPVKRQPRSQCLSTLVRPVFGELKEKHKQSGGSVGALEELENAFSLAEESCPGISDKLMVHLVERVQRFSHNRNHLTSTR
How it was run: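 Percent inhibition of kinase activity at a single compound concentration, measured by the outsourced Eurofins KinaseProfiler panel. Values are the mean of two independent experiments.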

A549 [4] = assay: Inhibition of tumorsphere formation in human A549 cells after 2 weeks by microscopic analysis; assay type: functional, cell-based
[5] = target: Insulin-like growth factor 1 receptor (Homo sapiens) (UniProt P08069); assay: Inhibition of recombinant human IGF1R (959 to end residues) at 1 uM using KKKSPGEYVNIEFG as substrate measured after 40 mins in presence of [gamma33P]ATP by scintillation counting method relative to control
NCI-H1299 [6] = assay: Induction of apoptosis in human H1299 cells assessed as late apoptotic cells at 1 uM after 48 hrs by AnnexinV-FITC/PI staining-based flow cytometric analysis (reference value: 1.77%); assay type: functional
[7] = target: Interferon-induced, double-stranded RNA-activated protein kinase (Homo sapiens) (UniProt P19525); assay: Inhibition of recombinant human PKR (252 to end residues) at 1 uM using RSRSRSRSRSRSRSR as substrate measured after 40 mins in presence of [gamma33P]ATP by scintillation counting method relative to control
Interferon-induced, double-stranded RNA-activated protein kinase (Homo sapiens), sequence (P19525 whole entry): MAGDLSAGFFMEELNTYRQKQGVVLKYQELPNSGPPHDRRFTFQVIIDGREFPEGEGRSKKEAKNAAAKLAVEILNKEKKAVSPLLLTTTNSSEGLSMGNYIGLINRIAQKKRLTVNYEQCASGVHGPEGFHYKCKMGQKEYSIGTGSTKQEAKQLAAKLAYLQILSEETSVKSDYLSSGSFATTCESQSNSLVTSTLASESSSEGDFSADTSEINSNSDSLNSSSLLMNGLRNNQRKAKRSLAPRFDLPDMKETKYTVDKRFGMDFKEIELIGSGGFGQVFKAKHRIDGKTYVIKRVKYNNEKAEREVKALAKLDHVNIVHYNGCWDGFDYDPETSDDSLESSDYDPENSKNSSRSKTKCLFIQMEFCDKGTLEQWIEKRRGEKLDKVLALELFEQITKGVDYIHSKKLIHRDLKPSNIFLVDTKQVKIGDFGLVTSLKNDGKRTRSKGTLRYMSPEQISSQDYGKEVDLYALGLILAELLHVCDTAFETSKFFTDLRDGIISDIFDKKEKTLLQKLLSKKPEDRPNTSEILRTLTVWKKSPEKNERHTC
How it was run: (§1)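 Single-point inhibition at 1 µM was measured in the Eurofins KinaseProfiler panel. Values are the mean of two independent experiments.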

[8] = target: Rho-associated protein kinase 1 (Homo sapiens) (UniProt Q13464); assay: Inhibition of recombinant human ROCK1 (17 to 535 residues) at 1 uM using KEAKEKRQEQIAKR as substrate incubated for 40 mins in presence of [gamma-33P]ATP by radiometric assay relative to control; how it was run: as §1
[9] = system: Hepatocyte growth factor receptor (Homo sapiens), P08581 [Y1230H]; assay: Inhibition of recombinant human MET A1209G/V1290L/Y1248H mutant (974 to end residues) at 1 uM using KKKGQEEEYVFIE as substrate measured after 40 mins in presence of [gamma33P]ATP by scintillation counting method relative to control
Hepatocyte growth factor receptor (Homo sapiens), P08581 [Y1230H], sequence (P08581 whole entry Y1230H): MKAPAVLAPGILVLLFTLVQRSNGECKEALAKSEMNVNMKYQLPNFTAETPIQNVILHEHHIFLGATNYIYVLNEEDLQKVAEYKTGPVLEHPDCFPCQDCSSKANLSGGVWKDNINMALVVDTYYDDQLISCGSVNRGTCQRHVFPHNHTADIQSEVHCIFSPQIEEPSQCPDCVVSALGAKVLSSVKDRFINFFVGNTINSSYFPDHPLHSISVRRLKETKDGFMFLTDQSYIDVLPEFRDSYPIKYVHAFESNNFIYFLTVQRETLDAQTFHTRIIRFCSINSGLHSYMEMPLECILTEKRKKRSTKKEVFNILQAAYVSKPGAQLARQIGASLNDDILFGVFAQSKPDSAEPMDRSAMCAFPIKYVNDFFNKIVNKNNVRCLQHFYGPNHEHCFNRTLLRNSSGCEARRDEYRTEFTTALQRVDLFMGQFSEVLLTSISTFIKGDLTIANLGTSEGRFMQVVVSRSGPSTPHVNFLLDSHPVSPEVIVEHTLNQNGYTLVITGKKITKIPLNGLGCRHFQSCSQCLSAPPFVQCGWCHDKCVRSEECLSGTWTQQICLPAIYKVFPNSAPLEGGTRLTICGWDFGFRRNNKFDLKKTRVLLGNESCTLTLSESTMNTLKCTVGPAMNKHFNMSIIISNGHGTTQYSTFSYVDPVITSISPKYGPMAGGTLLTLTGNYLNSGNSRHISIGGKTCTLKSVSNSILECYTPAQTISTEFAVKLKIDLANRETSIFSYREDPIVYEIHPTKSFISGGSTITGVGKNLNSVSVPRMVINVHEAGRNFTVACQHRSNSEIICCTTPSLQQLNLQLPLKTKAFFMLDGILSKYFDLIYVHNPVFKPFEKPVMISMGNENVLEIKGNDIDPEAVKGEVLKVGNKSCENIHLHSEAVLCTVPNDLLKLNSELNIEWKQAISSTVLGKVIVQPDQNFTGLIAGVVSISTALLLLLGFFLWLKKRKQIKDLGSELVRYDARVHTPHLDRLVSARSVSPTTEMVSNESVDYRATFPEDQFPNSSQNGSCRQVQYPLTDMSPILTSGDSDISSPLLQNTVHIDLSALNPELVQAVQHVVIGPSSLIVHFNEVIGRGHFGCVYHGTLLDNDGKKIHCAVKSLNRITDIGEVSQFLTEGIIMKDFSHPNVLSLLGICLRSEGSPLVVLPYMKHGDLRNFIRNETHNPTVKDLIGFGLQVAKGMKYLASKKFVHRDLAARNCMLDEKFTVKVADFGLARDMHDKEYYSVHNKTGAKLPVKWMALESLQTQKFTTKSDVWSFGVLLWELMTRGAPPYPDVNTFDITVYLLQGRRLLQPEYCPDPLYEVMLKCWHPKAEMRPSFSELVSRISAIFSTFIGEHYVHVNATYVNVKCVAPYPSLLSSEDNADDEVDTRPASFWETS

[10] = target: Ribosomal protein S6 kinase alpha-1 (Homo sapiens) (UniProt Q15418); assay: Inhibition of recombinant full-length human Rsk1 at 1 uM using KKKNRTLSVA as substrate measured after 40 mins in presence of [gamma33P]ATP by scintillation counting method relative to control
[11] = system: Platelet-derived growth factor receptor alpha (Homo sapiens), P16234 [D842V]; assay: Inhibition of recombinant human PDGFRalpha (550 to end residues) D842V mutant at 1 uM using GGMEDIYFEFMGGKKK as substrate measured after 40 mins in presence of [gamma33P]ATP by scintillation counting method relative to control
Platelet-derived growth factor receptor alpha (Homo sapiens), P16234 [D842V], sequence (P16234 whole entry D842V): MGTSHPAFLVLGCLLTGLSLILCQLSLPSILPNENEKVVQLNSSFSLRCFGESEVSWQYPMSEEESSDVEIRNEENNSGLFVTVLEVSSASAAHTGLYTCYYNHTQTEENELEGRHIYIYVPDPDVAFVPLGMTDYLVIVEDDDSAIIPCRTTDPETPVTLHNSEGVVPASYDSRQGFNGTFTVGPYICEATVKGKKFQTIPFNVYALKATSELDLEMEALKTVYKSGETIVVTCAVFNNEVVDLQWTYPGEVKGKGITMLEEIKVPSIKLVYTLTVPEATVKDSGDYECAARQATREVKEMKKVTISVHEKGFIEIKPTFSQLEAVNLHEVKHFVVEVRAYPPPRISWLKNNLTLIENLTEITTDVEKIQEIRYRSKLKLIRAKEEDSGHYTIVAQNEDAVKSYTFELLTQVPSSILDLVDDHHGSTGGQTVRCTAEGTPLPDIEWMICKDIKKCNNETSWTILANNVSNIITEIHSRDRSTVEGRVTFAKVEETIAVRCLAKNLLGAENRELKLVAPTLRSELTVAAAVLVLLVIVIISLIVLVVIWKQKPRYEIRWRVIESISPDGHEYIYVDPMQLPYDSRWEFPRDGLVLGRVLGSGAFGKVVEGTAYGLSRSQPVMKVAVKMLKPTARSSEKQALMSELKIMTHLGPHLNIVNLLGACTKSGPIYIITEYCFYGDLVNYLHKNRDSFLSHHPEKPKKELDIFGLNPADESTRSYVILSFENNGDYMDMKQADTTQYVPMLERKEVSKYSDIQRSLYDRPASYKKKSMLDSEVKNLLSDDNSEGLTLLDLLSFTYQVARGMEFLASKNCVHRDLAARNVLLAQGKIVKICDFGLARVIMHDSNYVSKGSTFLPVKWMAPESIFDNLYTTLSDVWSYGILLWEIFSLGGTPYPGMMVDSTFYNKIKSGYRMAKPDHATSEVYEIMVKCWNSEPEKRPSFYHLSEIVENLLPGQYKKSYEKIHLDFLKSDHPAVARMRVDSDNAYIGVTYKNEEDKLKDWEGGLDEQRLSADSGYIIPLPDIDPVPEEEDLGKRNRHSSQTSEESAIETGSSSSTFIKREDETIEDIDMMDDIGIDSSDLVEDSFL

[12] = target: Inhibitor of nuclear factor kappa-B kinase subunit alpha (Homo sapiens) (UniProt O15111); assay: Inhibition of human full length recombinant IKKalpha at 1 uM using peptide as substrate incubated for 40 mins in presence of [gamma-33P]ATP at Km concentration by radiometric assay relative to control
Inhibitor of nuclear factor kappa-B kinase subunit alpha (Homo sapiens), sequence (O15111 whole entry): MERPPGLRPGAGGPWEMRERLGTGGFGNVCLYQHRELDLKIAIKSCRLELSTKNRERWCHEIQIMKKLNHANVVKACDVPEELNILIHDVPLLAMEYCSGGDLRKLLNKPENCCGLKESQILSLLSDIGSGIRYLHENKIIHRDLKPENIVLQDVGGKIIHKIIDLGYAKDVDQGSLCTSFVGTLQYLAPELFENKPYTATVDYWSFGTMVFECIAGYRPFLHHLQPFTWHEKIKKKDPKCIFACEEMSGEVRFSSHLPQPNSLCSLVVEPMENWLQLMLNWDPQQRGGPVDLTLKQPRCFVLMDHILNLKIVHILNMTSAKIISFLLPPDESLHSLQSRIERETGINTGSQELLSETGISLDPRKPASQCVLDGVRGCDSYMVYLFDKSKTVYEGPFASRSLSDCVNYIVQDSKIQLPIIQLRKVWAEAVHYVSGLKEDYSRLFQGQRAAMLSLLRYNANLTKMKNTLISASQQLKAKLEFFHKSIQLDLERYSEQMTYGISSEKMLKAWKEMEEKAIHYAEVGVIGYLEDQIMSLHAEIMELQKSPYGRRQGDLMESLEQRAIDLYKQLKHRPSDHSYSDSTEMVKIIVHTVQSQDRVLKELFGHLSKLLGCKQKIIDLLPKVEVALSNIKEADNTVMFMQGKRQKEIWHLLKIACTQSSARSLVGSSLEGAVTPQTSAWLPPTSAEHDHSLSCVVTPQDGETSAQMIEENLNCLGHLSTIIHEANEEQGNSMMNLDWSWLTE

Homo sapiens = organism: Homo sapiens; assay: Inhibition of recombinant human PRAK R291E mutant at 1 uM using KKLRRTLSVA as substrate measured after 40 mins in presence of [gamma33P]ATP by scintillation counting method relative to control
[13] = system: Serine/threonine-protein kinase Chk2 (Homo sapiens), O96017 [R145W]; assay: Inhibition of recombinant human CHK2 R145W mutant (5 to end residues) at 1 uM using KKKVSRSGLYRSPSMPENLNRPR as substrate measured after 40 mins in presence of [gamma33P]ATP by scintillation counting method relative to control; how it was run: as §1
NCI-H1299 [14] = assay: Antitumour activity against human H1299 cells xenografted in po dosed Balb/c mouse assessed as inhibition of tumour growth after 21 days by digital caliper method; assay type: functional, organism-based
How it was run: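 Female nude mice, 6-8 weeks old, injected subcutaneously with 1×10^6 H1299 cells (100 µL of a 1×10^7/mL suspension in serum-free medium). At 100-120 mm3, randomized into groups of 5. Dosed orally each day for 21 days with drug dissolved in DMSO, or with vehicle. Caliper measurements and body weight taken every other day. Volume = short²×long×0.5. Growth inhibition based on change in volume relative to vehicle. Tumours weighed at the end.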

MCF7 = assay: Antiproliferative activity against human MCF7 cells assessed as inhibition of cell viability at 10 uM after 72 hrs by CCK-8 assay relative to control; assay type: functional; conditions: MCF7, 72 h
How it was run: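 Single-concentration viability screen using CCK-8. Cells were seeded at 3000/well and treated for 72 h. A450 read after 1-4 h with reagent. Percent inhibition calculated against untreated control and blank wells as (Ac−As)/(Ac−Ab)×100%.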

[15] = target: Insulin receptor (Homo sapiens) (UniProt P06213); assay: Inhibition of recombinant human IR (1005 to 1310 residues) at 1 uM using KKSRGDYMTMQIG as substrate measured after 40 mins in presence of [gamma33P]ATP by scintillation counting method relative to control
[16] = target: PAS domain-containing serine/threonine-protein kinase (Homo sapiens) (UniProt Q96RG2); assay: Inhibition of recombinant human PASK (995 to end residues) at 1 uM using KKLNRTLSFAEPG as substrate measured after 40 mins in presence of [gamma33P]ATP by scintillation counting method relative to control
NCI-H1299 [17] = assay: Inhibition of tumorsphere formation in human H1299 cells assessed as reduction in side population ratio at 0.25 to 1 uM by PI/Hoechst 33342 staining based flow cytometry; assay type: functional, cell-based
[18] = target: Tyrosine-protein kinase Fes/Fps (Homo sapiens) (UniProt P07332); assay: Inhibition of recombinant human FES (2 to end residues) at 1 uM using poly(Glu, Tyr) 4:1 as substrate measured after 40 mins in presence of [gamma33P]ATP by scintillation counting method relative to control
[19] = target: Mitogen-activated protein kinase kinase kinase kinase 2 (Homo sapiens) (UniProt Q12851); assay: Inhibition of recombinant human GCK (1 to 473 residues) at 1 uM using myelin basic protein as substrate measured after 40 mins in presence of [gamma33P]ATP by scintillation counting method relative to control
[20] = target: Serine/threonine-protein kinase 17A (Homo sapiens) (UniProt Q9UEE5); assay: Inhibition of recombinant full-length human DRAK1 at 1 uM using KKLNRTLSFAEPG as substrate measured after 40 mins in presence of [gamma33P]ATP by scintillation counting method relative to control
Serine/threonine-protein kinase 17A (Homo sapiens), sequence (Q9UEE5 whole entry): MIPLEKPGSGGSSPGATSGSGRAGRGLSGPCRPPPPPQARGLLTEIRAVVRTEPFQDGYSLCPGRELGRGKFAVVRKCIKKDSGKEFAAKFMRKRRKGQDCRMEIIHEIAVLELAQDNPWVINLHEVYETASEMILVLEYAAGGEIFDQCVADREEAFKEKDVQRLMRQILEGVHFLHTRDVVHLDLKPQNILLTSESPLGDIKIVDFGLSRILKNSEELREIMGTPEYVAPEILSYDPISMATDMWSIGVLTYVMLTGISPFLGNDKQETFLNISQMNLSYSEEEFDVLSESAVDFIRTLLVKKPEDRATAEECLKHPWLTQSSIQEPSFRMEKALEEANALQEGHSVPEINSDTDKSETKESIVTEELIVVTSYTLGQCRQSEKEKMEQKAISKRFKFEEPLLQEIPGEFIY

`CN(C)C(=O)c1cc2cnc(Nc3ccc(NC(=O)CCCCCCCN=C=S)cc3)nc2n1C1CCCC1` gave an inhibition [1] of 20%, an Activity (A549 [2]) of 7.76% and an inhibition [3] of -2%. The inhibition (A549 [4]) was “Dose-dependent effect”, the inhibition [5] was -10% and the Activity (NCI-H1299 [6]) was 4.51%. It also gave an inhibition [7] of 11%, an inhibition [8] of 11% and an inhibition [9] of 62%. It also gave an inhibition [10] of 21%, an inhibition [11] of 44% and an inhibition [12] of -1%. For the same compound, the inhibition (Homo sapiens) was 3%, the inhibition [13] was 52% and the TGI (NCI-H1299 [14]) was “Dose-dependent effect”. The inhibition at 10 µM (MCF7) was 98%, the inhibition [15] was -6% and the inhibition [16] was 6%. For the same compound, the inhibition (NCI-H1299 [17]) was “Active”, the inhibition [18] was 7% and the inhibition [19] was 81%. It also gave an inhibition [20] of 22%.
